Experimental data: ChEMBL document CHEMBL2331406, “In vitro activity of scorpiand-like azamacrocycle derivatives in promastigotes and intracellular amastigotes of Leishmania infantum and Leishmania braziliensis” (Eur J Med Chem, 2013)
Calls of active or inactive are those of the source. The calls are words filed in the database; no cut-off is given here.

Experiments:
[1] = Inhibition of Escherichia coli Mn-SOD by […] reduction assay
How it was run: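 Commercial Mn-SOD from Escherichia coli assayed by spectrophotometric NBT-reduction method, in which superoxide reduces NBT.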

Leishmania braziliensis [2] = assay: Antileishmanial activity against promastigote form of […] Leishmania braziliensis MHOM/BR/1975/M2904 infected in J774.2 cells assessed as inhibition of infection in host cells at IC25 concentration incubated for 12 hrs […] by microscopic analysis; assay type: functional, MHOM/BR/75/M2904
Leishmania infantum [3] = assay: Antileishmanial activity against promastigote form of Leishmania infantum MCAN/ES/2001/UCM-10 infected in J774.2 cells assessed as inhibition of infection in host cells at IC25 concentration incubated for 12 hrs followed by compound washout measured after 48 hrs by microscopic analysis; assay type: functional
How it was run: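 J774.2 cells seeded at 1 × 10^4 cells/well on coverslips and cultured 2 days. Infected with promastigotes at 10:1 with drug at IC25 added immediately, for 12 h at 37 °C in 5% CO2. Parasites and drug washed out, then grown 10 days with washing and fresh medium every 48 h. On methanol-fixed, Giemsa-stained slides, % infected cells and amastigotes per infected cell scored from more than 200 host cells. Three determinations.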

[4] = Ratio of compound selectivity index to glucantime selectivity index for axenic amastigote form of Leishmania braziliensis MHOM/BR/1975/M2904 over mouse J774.2 cells
How it was run: (§1)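 Axenic amastigotes obtained by 3-day promastigote transformation in supplemented M199 + 10% heat-inactivated FCS, pH 5.4, 37 °C. […] Host toxicity: J774.2, 72 h, PI/FDA flow cytometry. SI = macrophage IC50/axenic amastigote IC50; ratio is compound SI over Glucantime SI.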

[5] = Ratio of compound selectivity index to glucantime selectivity index for promastigote form of Leishmania braziliensis MHOM/BR/1975/M2904 over mouse J774.2 cells
[6] = Selectivity index, ratio of IC50 for mouse J774.2 cells to IC50 for axenic amastigote form of Leishmania braziliensis MHOM/BR/1975/M2904; assay type: toxicity; conditions: J774.2 cells, read-out: Ratio IC50; how it was run: as §1
[7] = Selectivity index, ratio of IC50 for mouse J774.2 cells to IC50 for promastigote form of Leishmania braziliensis MHOM/BR/1975/M2904; assay type: toxicity; conditions: J774.2 cells, read-out: Ratio IC50
Leishmania braziliensis [8] = assay: Antileishmanial activity against axenic amastigote form of Leishmania braziliensis MHOM/BR/1975/M2904 after 72 hrs by haemocytometric analysis; assay type: functional, MHOM/BR/75/M2904; conditions: Leishmania braziliensis, MHOM/BR/75/M2904, 72 h
How it was run: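 Axenic amastigotes made by culturing promastigotes 3 days at 37 °C in M199 with 10% heat-inactivated FCS plus organic acids, amino acids, sucrose, bicarbonate, MES, haemin and gentamicin, pH 5.4. Compound effect counted in a Neubauer haemocytometer chamber. IC50 by linear regression of Kc values at 1, 10, 25, 50 and 100.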

Leishmania braziliensis [9] = assay: Antileishmanial activity against promastigote form of Leishmania braziliensis MHOM/BR/1975/M2904 after 72 hrs by haemocytometric analysis; assay type: functional; conditions: MHOM/BR/75/M2904, 72 h
How it was run: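 Promastigotes grown at 28 °C in MTL medium with 10% inactivated FCS. Compounds in DMSO (0.1%), diluted in culture medium to 100, 50, 25, 10 and 1. Cells counted at 72 h in a Neubauer haemocytometric chamber. IC50 (50% inhibition) by linear regression of Kc values.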

Leishmania infantum [10] = assay: Antileishmanial activity against amastigote form of Leishmania infantum MCAN/ES/2001/UCM-10 infected in J774.2 cells after 72 hrs by haemocytometric analysis; assay type: functional, organism-based; conditions: Leishmania infantum, MCAN/ES/2001/UCM-10, J774.2, 72 h
How it was run: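 J774.2 macrophages grown in MEM with 2 mM glutamine and 20% inactivated FCS at 37 °C in 5% CO2. Infected with stationary-phase promastigotes at 10:1 for 24 h, then washed free of non-phagocytosed parasites. Compounds at 1, 10, 25, 50 and 100 for 72 h. Amastigotes counted on methanol-fixed, Giemsa-stained preparations and % reduction taken vs untreated. IC50 by linear regression of Kc values; three separate determinations.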

Leishmania braziliensis [11] = assay: Antileishmanial activity against promastigote form of Leishmania braziliensis MHOM/BR/1975/M2904 assessed as electro-dense vesicles at IC25 concentration after 96 hrs by MET microscopic analysis; assay type: functional; conditions: MHOM/BR/75/M2904
How it was run: (§2)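 Promastigotes at 5 × 10^5 cells/mL in MTL medium with compound at IC25 for 96 h. Ultrastructure examined by transmission electron microscopy against untreated control parasites.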

Leishmania braziliensis [12] = assay: Antileishmanial activity against promastigote form of Leishmania braziliensis MHOM/BR/1975/M2904 assessed as empty cytoplasmic at IC25 concentration after 96 hrs by MET microscopic analysis; assay type: functional; conditions: MHOM/BR/75/M2904; how it was run: as §2
Leishmania infantum [13] = assay: Antileishmanial activity against promastigote form of Leishmania infantum MCAN/ES/2001/UCM-10 assessed as increase in glycosomes at IC25 concentration after 96 hrs by […] electron microscopic analysis relative to control; assay type: functional, organism-based; how it was run: as §2
Leishmania braziliensis [14] = assay: Antileishmanial activity against promastigote form of Leishmania braziliensis MHOM/BR/1975/M2904 assessed as change in lactate metabolite production at IC25 concentration after 96 hrs by H1-NMR analysis; assay type: functional, MHOM/BR/75/M2904
How it was run: (§3)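 Promastigote cultures, initial 5 × 10^5 cells/mL, given the IC25 of compound; controls left untreated. Incubated 96 h at 28 °C, then centrifuged at 400g for 10 min. Excreted metabolites in the medium identified by 1H NMR spectra and compared with untreated control.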

Leishmania braziliensis [15] = assay: Antileishmanial activity against promastigote form of Leishmania braziliensis MHOM/BR/1975/M2904 assessed as change in acetate metabolite production at IC25 concentration after 96 hrs by H1-NMR analysis; assay type: functional, MHOM/BR/75/M2904; how it was run: as §3
Leishmania infantum [16] = assay: Antileishmanial activity against promastigote form of Leishmania infantum MCAN/ES/2001/UCM-10 assessed as change in alanine metabolite production at IC25 concentration after 96 hrs by H1-NMR analysis; assay type: functional; how it was run: as §3
Leishmania infantum [17] = assay: Antileishmanial activity against promastigote form of Leishmania infantum MCAN/ES/2001/UCM-10 assessed as ethanol metabolite production at IC25 concentration after 96 hrs by H1-NMR analysis; assay type: functional; how it was run: as §3
Leishmania infantum [18] = assay: Antileishmanial activity against promastigote form of Leishmania infantum MCAN/ES/2001/UCM-10 assessed as change in lactate metabolite production at IC25 concentration after 96 hrs by H1-NMR analysis; assay type: functional; how it was run: as §3
Leishmania infantum [19] = assay: Antileishmanial activity against promastigote form of Leishmania infantum MCAN/ES/2001/UCM-10 assessed as change in acetate metabolite production at IC25 concentration after 96 hrs by H1-NMR analysis; assay type: functional; how it was run: as §3
[20] = Inhibition of promastigote form Leishmania infantum MCAN/ES/2001/UCM-10 Fe-SOD by NBT reduction assay
How it was run: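 Promastigotes sonicated in STE buffer (pH 7.8). The 35–85% ammonium sulphate fraction was desalted into 20 mM potassium phosphate/1 mM EDTA, pH 7.8, and protein was measured by Bradford. Fe-SOD activity was read spectrophotometrically as inhibition of NBT reduction by superoxide (Beyer–Fridovich); one unit gives 50% inhibition of the rate. Compounds tested at […]; IC50 by linear regression; three determinations, Newman–Keuls test.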

[21] = target: Superoxide dismutase [Mn] (Escherichia coli) (UniProt P00448); assay: Inhibition of Escherichia coli Mn-SOD by NBT reduction assay
Sequence of Superoxide dismutase [Mn] (Escherichia coli) (P00448 whole entry, looked up): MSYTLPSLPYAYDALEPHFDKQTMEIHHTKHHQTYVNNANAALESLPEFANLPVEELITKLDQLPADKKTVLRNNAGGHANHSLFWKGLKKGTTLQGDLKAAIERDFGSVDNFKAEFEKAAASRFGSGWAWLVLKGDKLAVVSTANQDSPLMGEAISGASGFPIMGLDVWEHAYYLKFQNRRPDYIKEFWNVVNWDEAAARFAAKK

| IC50 [1] [µM] | IC50 (Leishmania braziliensis [8]) [µM] | IC50 (Leishmania braziliensis [9]) [µM] | IC50 (Leishmania infantum [10]) [µM] | IC50 [20] [µM] | IC50 [21] [µM] | Compound | inhibition (INH) (Leishmania braziliensis [2]) [%] | inhibition (INH) (Leishmania infantum [3]) [%] | Ratio [4] | Ratio [5] | selectivity ratio [6] | selectivity ratio [7] | Activity (Leishmania braziliensis [11]) | Activity (Leishmania braziliensis [12]) | Activity (Leishmania infantum [13]) | Activity (Leishmania braziliensis [14]) [%] | Activity (Leishmania braziliensis [15]) [%] | Activity (Leishmania infantum [16]) [%] | Activity (Leishmania infantum [17]) [%] | Activity (Leishmania infantum [18]) [%] | also measured |
| --- | --- | --- | --- | --- | --- | --- | --- | --- | --- | --- | --- | --- | --- | --- | --- | --- | --- | --- | --- | --- | --- |
| 641 | 23.9 | 23 | 6.3 | 5.7 | 641 | Cl.c1cncc(CNCCN2CCNCc3cccc(n3)CNCC2)c1 | 86 | 84 | 39 | 34 | 19.6 | 20.3 | Active | Active | Active | 19 | -13 | -12 | 28 | -38 | Activity (Leishmania infantum [19]): 1% |
| 408 | 24.9 | 12.3 | 17.4 | 17.6 | 408 | Cl.c1cc2nc(c1)CNCCN(CCNCc1cccc3ccccc13)CCNC2 | 71 | 74 | 29 | 49 | 14.7 | 29.7 | Active | Active | Active | 0 | 8 | -18 | 110 | -44 | Activity (Leishmania infantum [19]): -6% |
| 381 | 16 | 11.8 | 25.6 | 6.5 | 381 | Br.NCCN1CCNCc2cccc(n2)CNCC1 | 64 | – | 29 | 30 | 14.5 | 19.6 | Active | Active | – | 6 | 18 | – | – | – | – |
| 178 | 16 | 11.3 | 19.6 | 16.1 | 179 | Cl.c1ccc(CNCCN2CCNCc3cccc(n3)CNCC2)nc1 | 83 | 77 | 32 | 37 | 15.9 | 22.5 | Active | Active | Active | 0 | -46 | 12 | 10 | 13 | Activity (Leishmania infantum [19]): -19% |
